Converted amounts (≈) assume the structure as drawn. Non-standard residues stand in square brackets, D forms with d. Residues, ends and D or L forms follow the SMILES beside them.
Assays:
Pseudomonas aeruginosa [1] = assay: Antimicrobial activity against Pseudomonas aeruginosa clinical isolates assessed as reduction in bacterial growth after 20 hrs by […]; type: functional
Procedure, shortened: (§1)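 Broth microdilution in LB (YPG for C. albicans) with 2-fold serial dilutions, final 0.1–100 μM. Mid-log cells grown 3–5 h at 37 °C were added at about 5 × 10^5 cfu/mL, then incubated 20 h at 37 °C with shaking. A540 was read every 15 min to build growth curves. Medium with cells served as growth control; at least three runs in duplicate.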

[2] = Hemolytic activity in human type RBC after 1 hr; type: ADME, cell-based, Erythrocyte; settings: red blood cells (erythrocytes), read-out: LC50
Procedure, shortened: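 Peptides at 2.5–400 μM were incubated with a 4% suspension of human erythrocytes in physiological solution for 1 h at 37 °C, then centrifuged at 250g for 5 min; supernatant A540 was read. Saline-treated cells gave 0% lysis and 0.2% Triton X-100 gave 100%. LC50 is the concentration lysing 50% of cells; duplicates in at least two independent experiments.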

Pseudomonas aeruginosa [3] = assay: Antimicrobial activity against Pseudomonas aeruginosa clinical isolates assessed as FIC index in presence of rifampicin after 20 hrs by drop diffusion test; type: functional
Staphylococcus aureus [4] = assay: Antimicrobial activity against Staphylococcus aureus clinical isolates from Liberec regional hospital assessed as reduction in bacterial growth after 20 hrs by broth microdilution assay
[5] = system: Staphylococcus epidermidis; assay: Antimicrobial activity against Staphylococcus epidermidis assessed as reduction in bacterial growth after 20 hrs by broth microdilution assay
Staphylococcus aureus [6] = assay: Antimicrobial activity against Staphylococcus aureus 6271 assessed as reduction in bacterial growth after 20 hrs by broth microdilution assay; settings: Staphylococcus aureus, 6271, 20 h
Pseudomonas aeruginosa [7] = assay: Antimicrobial activity against Pseudomonas aeruginosa clinical isolates assessed as FIC index in presence of tetracycline after 20 hrs by drop diffusion test; type: functional
Bacillus subtilis = assay: Antimicrobial activity against Bacillus subtilis assessed as reduction in bacterial growth after 20 hrs by […]; type: functional; procedure, shortened: as §1
Pseudomonas aeruginosa [8] = assay: Antimicrobial activity against Pseudomonas aeruginosa 5482 assessed as reduction in bacterial growth after 20 hrs […]; type: functional; settings: Pseudomonas aeruginosa, 5482, 20 h; procedure, shortened: as §1
Staphylococcus aureus [9] = assay: Antimicrobial activity against Staphylococcus aureus clinical isolates assessed as FIC index in presence of amoxicillin after 20 hrs by drop diffusion test; type: functional
Staphylococcus aureus [10] = assay: Antimicrobial activity against Staphylococcus aureus clinical isolates from university hospital in Motol assessed as reduction in bacterial growth after 20 hrs by drop diffusion test; type: functional
Candida albicans = assay: Antifungal activity against Candida albicans assessed as reduction in fungal growth after 20 hrs by […]; type: functional; procedure, shortened: as §1
Escherichia coli = assay: Antimicrobial activity against Escherichia coli assessed as reduction in bacterial growth after 20 hrs by […]; type: functional; procedure, shortened: as §1
Micrococcus luteus = assay: Antimicrobial activity against Micrococcus luteus assessed as reduction in bacterial growth after 20 hrs by […]; type: functional; procedure, shortened: as §1

| Compound | MIC (Pseudomonas aeruginosa [1]) [µM] | HC50 at 1 h [2] [µM] | fractional inhibitory concentration index (FICI) (Pseudomonas aeruginosa [3]) | MIC (Staphylococcus aureus [4]) [µM] | MIC [5] [µM] | MIC (Staphylococcus aureus [6]) [µM] | fractional inhibitory concentration index (FICI) (Pseudomonas aeruginosa [7]) | MIC (Bacillus subtilis) [µM] | MIC (Pseudomonas aeruginosa [8]) [µM] | fractional inhibitory concentration index (FICI) (Staphylococcus aureus [9]) | MIC (Staphylococcus aureus [10]) [µM] | MIC (Candida albicans) [µM] | MIC (Escherichia coli) [µM] | MIC (Micrococcus luteus) [µM] |
| --- | --- | --- | --- | --- | --- | --- | --- | --- | --- | --- | --- | --- | --- | --- |
| H-GIMSSLMKKLAKIIKK-NH2 | 10 | > 400 | 0.42 | 8.6 | 2.9 | 33 | 0.54 | ≤ 7 | 5.2 | 0.38 | 17 | 7.6 | 15 | ≤ 3 |
| CC1(C)S[C@@H]2[C@H](NC(=O)[C@H](N)c3ccc(O)cc3)C(=O)N2[C@H]1C(=O)O [AMOXICILLIN] | > 100 |  |  | 35 (≈ 12.8 µg/mL) | 35 (≈ 12.8 µg/mL) | 17 (≈ 6.21 µg/mL) |  |  | > 100 |  | 3.5 (≈ 1.28 µg/mL) |  | 2.7 (≈ 0.987 µg/mL) |  |
| H-GIMSSLMKKLAKIIAK-NH2 | 9.3 | 88 | 0.43 | 5.2 | 5 | 9 | 0.79 | ≤ 7 | 4.5 | 0.5 | 10 | 11 | 3.7 | ≤ 3 |
| CC[C@@H](C)[C@@H](NC(=O)CN)C(=O)N[C@H](CC(C)C)C(=O)N[C@H](CO)C(=O)N[C@H](CO)C(=O)N[C@H](CC(C)C)C(=O)N[C@H](Cc1c[nH]c2ccccc12)C(=O)N[C@H](CCCCN)C(=O)N[C@H](CCCCN)C(=O)N[C@H](CC(C)C)C(=O)N[C@H](CCCCN)C(=O)N[C@H](CCCCN)C(=O)N[C@@H](C(=O)N[C@@H](C(=O)N[C@H](C)C(=O)N[C@H](CCCCN)C(N)=O)[C@H](C)CC)[C@H](C)CC (H-G[dI][dL][dS][dS][dL][dW][dK][dK][dL][dK][dK][dI][dI][dA][dK]-NH2) | 8.8 (≈ 16.1 µg/mL) | 191 | 0.29 | 2.9 (≈ 5.29 µg/mL) | 1.7 (≈ 3.1 µg/mL) | 6.3 (≈ 11.5 µg/mL) | 0.58 | ≤ 7 | 6.7 (≈ 12.2 µg/mL) | 0.73 | 3.2 (≈ 5.84 µg/mL) | 8 (≈ 14.6 µg/mL) | 5 (≈ 9.13 µg/mL) | ≤ 3 |
| H-GILSSLLKKLKKWIAK-NH2 | 21 | 115 | 0.27 | 2.6 | 1.6 | 8 | 0.63 | ≤ 7 | 8 | 0.56 | 4 | 16 | 4 | ≤ 3 |
| H-GIMSSLMKKLAAHIAK-NH2 | 68 | > 400 | 0.26 | 53 | 13 | 63 | 0.56 | ≤ 7 | 20 |  | 64 | 18 | 15 | ≤ 3 |
| H-GIMSSLMKKLAKHIAK-NH2 | 20 | > 400 | 0.25 | 35 | 6.2 | 63 | 0.54 | ≤ 7 | 7.9 | 0.31 | 63 | 14 | 15 | ≤ 3 |
| H-GKLSSLWKKLKKIIAK-NH2 | 19 | > 400 | 0.29 | 11 | 2.5 | 26 | 0.54 | ≤ 7 | 6.8 | 0.25 | 27 | 34 | 20 | ≤ 3 |
| CC[C@@H](C)[C@@H](NC(=O)CN)C(=O)N[C@H](CC(C)C)C(=O)N[C@H](CO)C(=O)N[C@H](CO)C(=O)N[C@H](CC(C)C)C(=O)N[C@H](CC(C)C)C(=O)N[C@H](CCCCN)C(=O)N[C@H](CCCCN)C(=O)N[C@H](CC(C)C)C(=O)N[C@H](CCCCN)C(=O)N[C@H](CCCCN)C(=O)N[C@@H](C(=O)N[C@@H](C(=O)N[C@H](C)C(=O)N[C@H](CCCCN)C(N)=O)[C@H](C)CC)[C@H](C)CC (H-G[dI][dL][dS][dS][dL][dL][dK][dK][dL][dK][dK][dI][dI][dA][dK]-NH2) | 9.7 (≈ 17 µg/mL) | 333 | 0.3 | 2.6 (≈ 4.56 µg/mL) | 3.2 (≈ 5.61 µg/mL) | 5.7 (≈ 9.99 µg/mL) | 0.75 | ≤ 7 | 4.5 (≈ 7.89 µg/mL) | 0.63 | 6.3 (≈ 11 µg/mL) | 9 (≈ 15.8 µg/mL) | 4.5 (≈ 7.89 µg/mL) | ≤ 3 |
| CC[C@@H](C)[C@@H](NC(=O)CN)C(=O)N[C@H](CCSC)C(=O)N[C@H](CO)C(=O)N[C@H](CO)C(=O)N[C@H](CC(C)C)C(=O)N[C@H](CCSC)C(=O)N[C@H](CCCCN)C(=O)N[C@H](CCCCN)C(=O)N[C@H](CC(C)C)C(=O)N[C@H](CCCCN)C(=O)N[C@H](CCCCN)C(=O)N[C@@H](C(=O)N[C@@H](C(=O)N[C@H](C)C(=O)N[C@H](CCCCN)C(N)=O)[C@H](C)CC)[C@H](C)CC (H-G[dI][dM][dS][dS][dL][dM][dK][dK][dL][dK][dK][dI][dI][dA][dK]-NH2) | 8.5 (≈ 15.2 µg/mL) | > 400 | 0.32 | 7 (≈ 12.5 µg/mL) | 2.2 (≈ 3.93 µg/mL) | 13 (≈ 23.2 µg/mL) | 0.67 | ≤ 7 | 3.2 (≈ 5.72 µg/mL) | 0.54 | 16 (≈ 28.6 µg/mL) | 8 (≈ 14.3 µg/mL) | 6.3 (≈ 11.3 µg/mL) | ≤ 3 |
| H-GILSSLLKKWKKIIAK-NH2 | 7.1 | > 400 | 0.42 | 7.8 | 2.7 | 20 | 0.58 | ≤ 7 | 5 | 0.44 | 20 | 11 | 7.5 | ≤ 3 |
| H-GIMSSLMKKLKKHIAK-NH2 | 17 | > 400 | 0.23 | > 100 | 10 | > 100 | 0.39 | ≤ 7 | 6.4 |  | > 100 | 12 | 26 | ≤ 3 |
| H-GIMSSLMKKLAAIIAK-NH2 | 17 | 93 | 0.51 | 10 | 5 | 7.2 | 0.76 | ≤ 7 | 8 | 0.56 | 10 | 8.4 | 3.6 | ≤ 3 |
| H-GIMSSLMKKLAAHIKK-NH2 | 46 | > 400 |  | 77 | 11 | 85 |  | ≤ 7 | 23 |  | 90 | 5 | 20 | ≤ 3 |
| H-GIMSSLMKKLKAHIAK-NH2 | 47 | > 400 | 0.21 | > 100 | 16 | > 100 | 0.31 | ≤ 7 | 26 |  | > 100 | 23 | 30 | ≤ 3 |
| H-GILSSLWKKPKKIIAK-NH2 | > 100 | > 400 |  | > 100 | > 100 | > 100 |  | 49 | 98 |  | > 100 | > 100 | > 100 | 5.8 |
| H-GIMISLMKKLAAHIAK-NH2 | > 100 | 320 |  | 35 | 8.8 | 43 |  | ≤ 7 | 47 |  | 65 | 12 | 12 | ≤ 3 |

— ChEMBL document CHEMBL4477183, “Antimicrobial Peptide from the Wild Bee Hylaeus signatus Venom and Its Analogues: Structure-Activity Study and Synergistic Effect with Antibiotics” (J Nat Prod, 2016)
